FLuc inhib CS – Photinus pyralis luciferase inhibition counter-screen; P08659; ATPLite firefly luciferase biochemical luminescence, 10 min; inhibition, % at 10 µM; actives 1.5% (n = 200,000);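 active = inhibition above about 50% when tested at 10 µM, limit read from the data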
Target sequence (P08659 whole entry, looked up): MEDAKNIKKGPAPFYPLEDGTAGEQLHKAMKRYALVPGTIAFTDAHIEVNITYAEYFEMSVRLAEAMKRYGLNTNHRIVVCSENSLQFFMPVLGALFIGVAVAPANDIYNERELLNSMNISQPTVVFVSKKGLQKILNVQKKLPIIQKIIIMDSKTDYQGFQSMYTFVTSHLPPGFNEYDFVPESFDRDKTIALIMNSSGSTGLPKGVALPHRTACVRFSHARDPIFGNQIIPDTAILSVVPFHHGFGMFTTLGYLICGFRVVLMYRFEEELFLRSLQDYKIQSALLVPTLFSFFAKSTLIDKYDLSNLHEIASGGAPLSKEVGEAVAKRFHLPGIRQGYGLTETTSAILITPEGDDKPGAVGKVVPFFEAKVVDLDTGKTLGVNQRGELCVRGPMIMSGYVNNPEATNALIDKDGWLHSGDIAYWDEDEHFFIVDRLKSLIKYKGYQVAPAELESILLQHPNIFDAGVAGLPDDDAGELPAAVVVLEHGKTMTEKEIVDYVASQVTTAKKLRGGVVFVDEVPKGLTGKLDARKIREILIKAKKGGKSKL
PPC-1+TRAIL kill – compounds killing PPC-1 cancer cells with TRAIL present (potentiator screen, no TRAIL-free arm). cell killing (% activity), % at 4 µM or 5 µM. PPC-1 cells + TRAIL, ATPLite viability luminescence. actives 0.41% (n = 220,000);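 active = cell killing above 50% in the first pass at 4 µM, then a duplicate retest at 5 µM averaging 50% or more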;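 also: plate controls were cells with TRAIL plus DMSO for no effect and medium-only wells lacking cells for full effect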
TRAIL sens C8 – sensitizes caspase-8 expressing cells to TRAIL. NB7+C8 cells + TRAIL, ATPlite viability luminescence. actives 1% (n = 360,000). inhibition (viability loss, TRAIL sensitization), % at 10 µM. AID 624354;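 active = compounds causing at least 50% loss of cell viability in the single-dose screen, relative to plate controls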
FLuc stim CS – affects firefly luciferase, flagging false hits in luciferase stimulation screens | P08659 | ATPlite luciferase biochemical, luminescence, 10 min; 0 = ATP-free wells, 1 = DMSO control | activation factor at 10 µM | 200,000 tested, under 10 active | AID 1027;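 active = luciferase activation factor, scaled between plate controls, of at least 2 with compound at 10 µM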
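Material: Luciferase/luciferin reagent mix; Doses: test compounds dosed from 2 mM stocks in 100% DMSO; Schedule: 10 min incubation after luciferase reagent addition, room temperature; Measured by: luminescence from luciferase reaction; Read-out: luminescence gain marking luciferase activators.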
* marks the source's active call; other numbers are inactive results; ! = repeats disagree. The list is not random: actives were taken first. Their share in the collection is about 1.6%.

`Cc1ccc(Nc2nnc(SCC(=O)NCCN3C(=O)CSC3=O)s2)cc1C` gave FLuc inhib CS 82*, PPC-1+TRAIL kill 48, TRAIL sens C8 53* and FLuc stim CS 0.2.
For CC(C)c1ccc(-c2cc(C(=O)NN3CCN(C)CC3)c3ccccc3n2)cc1 the results were FLuc inhib CS 88*, PPC-1+TRAIL kill 66*, TRAIL sens C8 77* and FLuc stim CS 0.1.
For CCN(CC)c1ccc(/C=C2/C(=O)c3ccc(C(=O)O)cc3C2=O)cc1 the results were FLuc inhib CS 92*, PPC-1+TRAIL kill 8, TRAIL sens C8 17 and FLuc stim CS 0.1.
`O=C(NC1CC1)c1ccc(N2CCCCC2)c([N+](=O)[O-])c1` gave TRAIL sens C8 18.
COc1cccc(C=Nc2ccccc2C#N)c1O was read as FLuc inhib CS 89*, PPC-1+TRAIL kill 14, TRAIL sens C8 -1 and FLuc stim CS 0.1.
`CCOC(=O)c1c(NC(=O)C(=O)N/N=C/c2ccccc2O)sc2c1CCCCC2` gave FLuc inhib CS 0, PPC-1+TRAIL kill 13, TRAIL sens C8 5 and FLuc stim CS 1.
Cc1ccnc(N/N=C/c2ccccc2)n1 was read as FLuc inhib CS 51*, PPC-1+TRAIL kill -3, TRAIL sens C8 17 and FLuc stim CS 0.5.
For COc1cc(C2Nc3ccccc3C(=O)N2c2ccc3c(c2)OCCO3)ccc1OCC(C)C (configuration not stated) the results were FLuc inhib CS 10, PPC-1+TRAIL kill 27, TRAIL sens C8 55* and FLuc stim CS 0.9.
For Cc1ccccc1N=Cc1cc2c(cc1O)OC(N)=C(C#N)C2c1ccccc1 (configuration not stated) the results were FLuc inhib CS 3, PPC-1+TRAIL kill -11, TRAIL sens C8 17 and FLuc stim CS 1.
For Cc1ccc(/C(N)=N/OC(=O)c2cccc(F)c2)cc1 the results were FLuc inhib CS 61*, PPC-1+TRAIL kill 28, TRAIL sens C8 85* and FLuc stim CS 0.4.
CN1CC(c2ccccn2)C2(SC(=S)N(Cc3ccccc3)C2=O)C12C(=O)Nc1ccccc12 (configuration not stated) was read as FLuc inhib CS -6, PPC-1+TRAIL kill -2, TRAIL sens C8 2 and FLuc stim CS 1.1.
Nc1nc2ccccc2n1/N=C/c1ccc2c(c1)OCO2 was read as PPC-1+TRAIL kill 13 and TRAIL sens C8 0.
C/C(=N\NC(=O)C1CC1)c1ccc(OC(F)F)cc1OC(F)F was read as TRAIL sens C8 -29.
For COC(=O)Cn1nnc2c(cnn2-c2ccccc2)c1=O the results were FLuc inhib CS 3, PPC-1+TRAIL kill 21, TRAIL sens C8 0 and FLuc stim CS 1.
Screening CCc1cc(Br)ccc1N1C(=O)C2CC=CCC2C1=O (configuration not stated) returned FLuc inhib CS -2, PPC-1+TRAIL kill 40, TRAIL sens C8 2 and FLuc stim CS 1.
`N#C/C(=N\Nc1ccccc1[N+](=O)[O-])C(=N)N1CCCCC1` gave FLuc inhib CS 82*, PPC-1+TRAIL kill 37, TRAIL sens C8 44 and FLuc stim CS 0.2.
`C#CCOCCOCCOCCNc1nc(N2CCN(C(=O)CCCCCCCCCCNC(=O)[C@H](CCCCN)n3cc(CCO)nn3)CC2)nc(N2CCN(C(=O)CCCCCCCCCCNC(=O)[C@H](CCCN=C(N)N)n3cc(C[C@@H](C)CC)nn3)CC2)n1` gave TRAIL sens C8 0.
For O=Cc1cn(CCC(=O)O)nc1-c1cccc(Cl)c1 the results were FLuc inhib CS -3, PPC-1+TRAIL kill 44, TRAIL sens C8 10 and FLuc stim CS 1.
`O=C(N/N=C/c1ccc(Cl)cc1)c1ccc2c(c1)OCO2` gave TRAIL sens C8 37.
COCCn1c(C)cc(C(=O)COC(=O)c2ccc(Br)o2)c1C was read as FLuc inhib CS 80*, PPC-1+TRAIL kill 6, TRAIL sens C8 1 and FLuc stim CS 0.2.
COCCNC(=O)C1CCCN(C(=O)c2cc(C)nn2C(C)(C)C)CC1 (configuration not stated) was read as TRAIL sens C8 -7.
Screening CCCn1c(N)c(N(CCOC)C(=O)COC(=O)c2ccccc2NCCO)c(=O)[nH]c1=O returned TRAIL sens C8 5.
For CCN(CC)c1ccc(/C=N/Nc2nc(C)cc(=O)[nH]2)c(O)c1 the results were FLuc inhib CS 25, PPC-1+TRAIL kill 58*, TRAIL sens C8 49 and FLuc stim CS 0.7.
For c1coc(CNc2nc(-c3ccncc3)cs2)c1 the results were FLuc inhib CS 11, PPC-1+TRAIL kill 25, TRAIL sens C8 -17 and FLuc stim CS 0.9.
`CN(C)c1ccc(/C=C/C(=O)c2ccccc2O)cc1` gave FLuc inhib CS 66*, PPC-1+TRAIL kill 14, TRAIL sens C8 14 and FLuc stim CS 0.3.
For CCN1C(=O)N(C)C2(c3ccccc3)N(C)C(=O)N(C)C12c1ccccc1 (configuration not stated) the results were FLuc inhib CS -6, PPC-1+TRAIL kill -12, TRAIL sens C8 -18 and FLuc stim CS 1.1.
`O=C(N/N=C/c1c[nH]c2ccccc12)c1ccc2c(c1)OCCO2` gave PPC-1+TRAIL kill 44 and TRAIL sens C8 76*.
`O=C(COc1ccc2ccccc2c1)Nc1nc2ccccc2[nH]1` gave FLuc inhib CS -4, PPC-1+TRAIL kill -9, TRAIL sens C8 0 and FLuc stim CS 1.
Screening O=c1c2ccccc2sc2ccc(C#CC3(O)CCCCC3)cc12 returned TRAIL sens C8 93*.
`CCn1ncc(/C=C2/SC(=S)NC2=O)c1C` gave FLuc inhib CS 11, PPC-1+TRAIL kill 21, TRAIL sens C8 -4 and FLuc stim CS 0.9.
`O=C(c1cccs1)c1no[n+]([O-])c1C(=O)c1cccs1` gave FLuc inhib CS 1, PPC-1+TRAIL kill 13, TRAIL sens C8 92* and FLuc stim CS 1.
NS(=O)(=O)c1ccc(NC(=O)c2ccc3c(c2)CCCC3)cc1 was read as TRAIL sens C8 -19.
Screening O=C(Cn1ncc(Cl)c(Cl)c1=O)NC(=O)NC1CCCCC1 returned TRAIL sens C8 93*.
`COc1cc(OC)c2c(=O)cc(-c3ccccc3)oc2c1` gave FLuc inhib CS 58*, PPC-1+TRAIL kill 36, TRAIL sens C8 32 and FLuc stim CS 0.4.
CC1=NN(c2nc(N)nc(/C(C#N)=C/c3ccc([N+](=O)[O-])o3)n2)C(C)(C)C1 was read as TRAIL sens C8 79*.
For O=C(N/N=C/c1ccc2c(c1)OCO2)c1cccc2ccccc12 the results were TRAIL sens C8 27.
For O=C(COc1ccc2c(c1)CCC2)Nc1ccccn1 the results were TRAIL sens C8 84*.
`CC(=O)Nc1ccc(S(=O)(=O)N2c3ccccc3C(C)=CC2(C)C)cc1` gave FLuc inhib CS -4, PPC-1+TRAIL kill 12, TRAIL sens C8 19 and FLuc stim CS 1.
For CCOc1ncccc1C(=O)N1CCN(S(=O)(=O)c2cccs2)CC1 the results were TRAIL sens C8 4.
For COc1ccc(-c2cc(C(=O)N/N=C/c3cccnc3)c3ccccc3n2)cc1 the results were TRAIL sens C8 54*.
`CC(=O)NS(=O)(=O)c1ccc(NC(=O)/C=C/c2ccc(C)o2)cc1` gave FLuc inhib CS -3, PPC-1+TRAIL kill 14, TRAIL sens C8 -5 and FLuc stim CS 1.
For COc1ccc(/C=N/Nc2nc(Nc3ccccc3)nc(N3CCCC3)n2)cc1 the results were FLuc inhib CS 23, PPC-1+TRAIL kill 4, TRAIL sens C8 10 and FLuc stim CS 0.8.
For COC(=O)c1c(N)sc(C(=O)NCCc2ccccc2)c1C the results were TRAIL sens C8 75*.
For COc1cccc(/C=C2/Sc3ccc(C(=O)NCCN4CCCCCC4)cc3NC2=O)c1 the results were TRAIL sens C8 75*.
COC(=O)[C@]1(C)CCC[C@@]2(C)C3CC[C@@]4(C)C[C@]3(CCC21)CC(=O)N4 (some centres not stated) was read as TRAIL sens C8 -6.

Screening data (PubChem)
